In assay [1] the test system is Rattus norvegicus. The assay is described as follows: Antihypertensive activity in spontaneously hypertensive rats was measured as average blood pressure at 100 mg/kg, po after 4 hours of postdose-1; No significant lowering of blood pressure. The class given is functional, organism-based. Further details: dose 100 mg/kg. In outline:
(§1)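 SHR model with two successive doses, designated dose 1 and dose 2. Group-average blood pressure in mmHg was recorded before dosing and at 4 h and 24 h after each dose. The route is oral unless marked intra-arterial or subcutaneous. A table footnote marks doses that gave no significant lowering at 4 or 24 h postdose.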

Assay [2] has as its system Rattus norvegicus. As to the kind of experiment: Antihypertensive activity in spontaneously hypertensive rats was measured as average blood pressure at 100 mg/kg, p.o. after 24 hours of postdose-1; No significant lowering of blood pressure. Further details: dose 100 mg/kg. Type of assay: functional, organism-based. Summed up: as §1
Assay [3] deals with Rattus norvegicus. The assay is described as follows: Antihypertensive activity in spontaneously hypertensive rats was measured as average blood pressure at 100 mg/kg, p.o. after 4 hours of postdose-2. Type of assay: functional. Particulars: route oral. Summed up: as §1
Assay [4] has as its system Rattus norvegicus. As to the kind of experiment: Antihypertensive activity in spontaneously hypertensive rats was measured as average blood pressure at 100 mg/kg, p.o. after 24 hours of postdose-2. As to conditions: route oral. Type of assay: functional. Summed up:
as §1

The subject of assay [5] is Rattus norvegicus. The assay is described as follows: Antihypertensive activity in spontaneously hypertensive rats was measured as average blood pressure at 100 mg/kg, p.o. before predose. Type of assay: functional. Particulars: route oral. Summed up: as §1
Assay [6] relates to Rattus norvegicus. As to the kind of experiment: Antihypertensive activity in spontaneously hypertensive rats was measured as average blood pressure at 100 mg/kg, p.o. after 24 hours of postdose-1. Particulars: route oral. Type of assay: functional. In outline:
as §1

The test system of assay [7] is Rattus norvegicus. As to the kind of experiment: Antihypertensive activity in spontaneously hypertensive rats was measured as average blood pressure at 100 mg/kg, p.o. after 4 hours of postdose-1. The class given is functional. Particulars: route oral. In outline: as §1
For assay [8], the system named is Rattus norvegicus. The assay is described as follows: Antihypertensive activity in spontaneously hypertensive rats was measured as average blood pressure at 30 mg/kg, p.o. after 4 hours of postdose-1. Particulars: route oral. The class given is functional. In outline: as §1
Assay [9] deals with Rattus norvegicus. As to the kind of experiment: Antihypertensive activity in spontaneously hypertensive rats was measured as average blood pressure at 30 mg/kg, p.o. after 4 hours of postdose-2. As to conditions: route oral. Type of assay: functional. In outline: as §1
Assay [10] relates to Rattus norvegicus. As to the kind of experiment: Antihypertensive activity in spontaneously hypertensive rats was measured as average blood pressure at 30 mg/kg, po after 24 hours of postdose-2. Type of assay: functional. Summed up:
as §1

In assay [11] the test system is Rattus norvegicus. As to the kind of experiment: Antihypertensive activity in spontaneously hypertensive rats was measured as average blood pressure at 30 mg/kg, p.o. after 24 hours of postdose-1. The class given is functional. Particulars: route oral. In outline: as §1
Assay [12] relates to Rattus norvegicus. The assay is described as follows: Antihypertensive activity in spontaneously hypertensive rats was measured as average blood pressure at 30 mg/kg, po before predose. The class given is functional. Summed up: as §1
In assay [13] the test system is Rattus norvegicus. The assay is described as follows: Antihypertensive activity in spontaneously hypertensive rats was measured as average blood pressure at 14 mg/kg, p.o. after 24 hours of postdose-1; No significant lowering of blood pressure. The class given is functional, organism-based. Further details: dose 14 mg/kg. Summed up:
as §1

For assay [14], the system named is Rattus norvegicus. The assay is described as follows: Antihypertensive activity in spontaneously hypertensive rats was measured as average blood pressure at 14 mg/kg, p.o. after 4 hours of postdose-1; No significant lowering of blood pressure. The class given is functional, organism-based. Further details: dose 14 mg/kg. Summed up: as §1
In assay [15] the test system is Rattus norvegicus. The assay is described as follows: Antihypertensive activity in spontaneously hypertensive rats was measured as average blood pressure at 15 mg/kg, po after 24 hours of postdose-1; No significant lowering of blood pressure. Further details: dose 15 mg/kg. Type of assay: functional, organism-based. Summed up:
as §1

The test system of assay [16] is Rattus norvegicus. The assay is described as follows: Antihypertensive activity in spontaneously hypertensive rats was measured as average blood pressure at 15 mg/kg, p.o. after 4 hours of postdose-1; No significant lowering of blood pressure. Further details: dose 15 mg/kg. The class given is functional, organism-based. In outline:
as §1

For `CC(=O)c1c(-c2ccc(Cl)cc2)c(-c2ccc(Cl)cc2)nn(CCOC(=O)CNC(=O)OCc2ccccc2)c1=O`, the BP result in the assay with Rattus norvegicus [1] and in the assay on Rattus norvegicus [2] was “Not significant” each time.

With `C[C@](N)(Cc1ccc(O)c(O)c1)C(=O)O` [METHYLDOPA], the BP was 155 mmHg in the assay with Rattus norvegicus [3]; 166 mmHg with Rattus norvegicus [4]; 178 mmHg in the assay with Rattus norvegicus [5]; 174 mmHg in the assay on Rattus norvegicus [6]; 161 mmHg in the assay on Rattus norvegicus [7].

With `CC(=O)c1c(-c2ccc(Cl)cc2)c(-c2ccc(Cl)cc2)nn(CCOC(=O)CCNC(=O)OCc2ccccc2)c1=O`, the BP entry in the assay with Rattus norvegicus [1] and with Rattus norvegicus [2] was “Not significant” throughout.

Take `CCCCCCCCCCCCCCCCCC(=O)OCCn1nc(-c2ccc(Cl)cc2)c(-c2ccc(Cl)cc2)c(C(C)=O)c1=O`: the BP in the assay on Rattus norvegicus [8] was found to be 168 mmHg; with Rattus norvegicus [9], 142 mmHg; in the assay with Rattus norvegicus [10], 137 mmHg; in the assay with Rattus norvegicus [11], 162 mmHg; in the assay with Rattus norvegicus [12], 181 mmHg.

As for `CC(=O)c1c(-c2ccc(Cl)cc2)c(-c2ccc(Cl)cc2)nn(CCOC(=O)C(N)C(C)C)c1=O` (configuration not stated), the BP result with Rattus norvegicus [13] and in the assay on Rattus norvegicus [14] was “Not significant” throughout.

For the compound `CC(=O)c1c(-c2ccc(Cl)cc2)c(-c2ccc(Cl)cc2)nn(CCOC(=O)C(C)(C)C)c1=O`, the BP stood at 200 mmHg with Rattus norvegicus [8]; 158 mmHg with Rattus norvegicus [9]; 205 mmHg in the assay on Rattus norvegicus [10]; 202 mmHg with Rattus norvegicus [11]; 205 mmHg with Rattus norvegicus [12].

On to `CSCCC(N)C(=O)OCCn1nc(-c2ccc(Cl)cc2)c(-c2ccc(Cl)cc2)c(C(C)=O)c1=O` (configuration not stated), for which the BP entry in the assay on Rattus norvegicus [15] and with Rattus norvegicus [16] was “Not significant” each time.

On to `CCC(=O)OCCn1nc(-c2ccc(Cl)cc2)c(-c2ccc(Cl)cc2)c(C(C)=O)c1=O`, for which the BP in the assay on Rattus norvegicus [8] is given as 133 mmHg; with Rattus norvegicus [9] it was 129 mmHg; in the assay with Rattus norvegicus [10], 168 mmHg; in the assay on Rattus norvegicus [11], 136 mmHg; with Rattus norvegicus [12] it was 181 mmHg.

As for `CC(=O)c1c(-c2ccc(Cl)cc2)c(-c2ccc(Cl)cc2)nn(CCOC(=O)C(NC(=O)OCc2ccccc2)C2(/N=C(/N)N[N+](=O)[O-])CCC2)c1=O` (configuration not stated), the BP entry with Rattus norvegicus [1] and in the assay on Rattus norvegicus [2] was “Not significant” in each case.

With `CC(=O)c1c(-c2ccc(Cl)cc2)c(-c2ccc(Cl)cc2)nn(CCOC(=O)C(NC(=O)OCc2ccccc2)C(C)C)c1=O` (configuration not stated), the BP entry with Rattus norvegicus [1] and in the assay on Rattus norvegicus [2] was “Not significant” each time.

The values above are taken from ChEMBL document CHEMBL1121378, “Lipophilic and hydrophilic esters of 4-acetyl-2-(2-hydroxyethyl)-5,6-bis(4-chlorophenyl)-2H-pyridazin-3-one as antihypertensive agents” (1980).
